Experimental data taken from PMC9275543 (Chromatographia, 2022).
Like-named read-outs stand apart in the source and are kept apart here.

Assays:
ACE2 [1] = biological target: T1, ACE2 (Homo sapiens, UniProt Q9BYF1); settings: cell chromatography; cited from earlier work
[2] = Breakthrough on neutravidin control column; assay type: binding; settings: 5 μM; 25 μm i.d.; 30 nL/min; 25 °C; no ACE2 or Main pro
Summary of the method: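 Frontal analysis: free test compound or its PEG-dispersed oxidized multiwall carbon nanotube nanovector, each at 5 μM in 50 mM PBS pH 7.4, flushed successively through a neutravidin poly(GMA-co-EDMA) monolith capillary (40 mm, 25 μm i.d.) with no grafted receptor. Run at 30 nL min−1 and 25 °C with UV detection at 238 nm. Saturation plateau time tp is normalized to DMSO-derived dead time t0.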

[3] = biological target: SARS-CoV-2-Main protease (Main pro) (Severe acute respiratory syndrome coronavirus 2, UniProt P0DTD1); test: Normalized breakthrough curves on the Main pro affinity capillary column; assay type: binding
Summary of the method: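 Recombinant biotinylated Main pro was loaded at 10 μM and 30 nL/min onto a neutravidin poly(GMA-co-EDMA) monolith capillary, immobilising about 1.60 pmol (n = 6). Free test compound and its PEG-dispersed oxidised MWCNT nanovector (5 μM) were flushed in 50 mM PBS pH 7.4. Reference columns were neutravidin-only and ACE2. UV was read at 238 nm. Breakthrough was normalised as outlet/inlet absorbance versus tp/t0, with t0 from DMSO.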

ACE2 [4] = biological target: T1, ACE2; test: Competition experiment with SARS-CoV-2 RBD on the ACE2 affinity column; assay type: binding; settings: from competition with SARS-CoV-2 RBD
[5] = biological target: angiotensin-converting enzyme 2 (ACE2) (Homo sapiens, UniProt Q9BYF1); test: Frontal analysis on the ACE2 affinity capillary column; assay type: binding; settings: 5 μM; 25 μm i.d., 40 mm; 30 nL/min; 25 °C
ACE2 [6] = biological target: T1, ACE2; settings: surface plasmon resonance; cited from earlier work

T1 sequence (Q9BYF1 18-805): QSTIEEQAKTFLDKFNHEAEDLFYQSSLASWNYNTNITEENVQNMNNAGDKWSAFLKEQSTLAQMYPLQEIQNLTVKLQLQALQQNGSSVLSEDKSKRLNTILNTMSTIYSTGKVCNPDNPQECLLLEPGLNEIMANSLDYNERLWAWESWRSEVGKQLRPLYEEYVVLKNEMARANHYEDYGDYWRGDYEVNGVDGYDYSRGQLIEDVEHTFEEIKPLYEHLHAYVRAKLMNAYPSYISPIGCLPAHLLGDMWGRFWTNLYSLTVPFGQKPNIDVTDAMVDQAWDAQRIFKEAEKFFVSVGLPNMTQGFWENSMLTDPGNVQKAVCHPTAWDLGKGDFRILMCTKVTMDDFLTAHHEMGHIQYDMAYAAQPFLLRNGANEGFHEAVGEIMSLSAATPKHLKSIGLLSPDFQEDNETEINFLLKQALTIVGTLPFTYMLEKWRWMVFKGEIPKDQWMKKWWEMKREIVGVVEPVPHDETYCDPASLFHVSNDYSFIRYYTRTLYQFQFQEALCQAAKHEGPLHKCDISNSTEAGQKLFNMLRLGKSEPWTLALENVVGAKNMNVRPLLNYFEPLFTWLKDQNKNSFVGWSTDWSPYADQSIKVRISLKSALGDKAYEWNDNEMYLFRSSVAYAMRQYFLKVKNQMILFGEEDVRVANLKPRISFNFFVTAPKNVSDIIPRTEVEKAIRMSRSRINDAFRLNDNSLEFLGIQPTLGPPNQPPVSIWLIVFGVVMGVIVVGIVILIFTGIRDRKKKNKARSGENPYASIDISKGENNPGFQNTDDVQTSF
Chain of angiotensin-converting enzyme 2 (ACE2) (Q9BYF1 18-805): as above

## CCN(CC)CCCC(C)Nc1ccnc2cc(Cl)ccc12 (stereo not shown) [Chloroquine, chloroquine]
ACE2 [1]
  Kd: 1300 nM

## C[C@@H]1C[C@H]2[C@@H]3CCC4=CC(=O)C=C[C@]4(C)[C@@]3(F)[C@@H](O)C[C@]2(C)[C@@]1(O)C(=O)CO [Dexamethasone]
[2]
  normalized breakthrough time t/t0 on neutravidin control column: ~1
[3]
  Kd: > 5 µM
[3]; 5 μM, 25 μm i.d., 40 mm, 30 nL/min, 25 °C
  normalized breakthrough time on the Main pro column: above 1
ACE2 [4]
  binding site on ACE2: bound on the orthosteric site of ACE2 with specific interaction
[5]
  normalized breakthrough time on the ACE2 column: above 1
ACE2 [6]
  Kd: 9 µM
